# High-throughput results deposited in PubChem by Johns Hopkins Ion Channel Center.
# Shown are actives, neighbours in structure and some others; about 2.3% of the full set was active somewhere.
# TRPC4 PAM = TRPC4 (mouse) allosteric potentiation; Q9QUQ5; HEK293 TRPC4beta/mu-opioid, DAMGO EC20, Fluo-4 Ca2+ flux; hits give high values; B-score at 10 µM; 0.42% of 310,000 active; AID 2227;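 active means B-score of calcium response area above 5 SD of library B-scores, with initial fluorescence ratio within 5 SD of library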;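 further: B-score of integrated fluorescence ratio over time as area under calcium response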
# Target sequence (Q9QUQ5 whole entry, looked up): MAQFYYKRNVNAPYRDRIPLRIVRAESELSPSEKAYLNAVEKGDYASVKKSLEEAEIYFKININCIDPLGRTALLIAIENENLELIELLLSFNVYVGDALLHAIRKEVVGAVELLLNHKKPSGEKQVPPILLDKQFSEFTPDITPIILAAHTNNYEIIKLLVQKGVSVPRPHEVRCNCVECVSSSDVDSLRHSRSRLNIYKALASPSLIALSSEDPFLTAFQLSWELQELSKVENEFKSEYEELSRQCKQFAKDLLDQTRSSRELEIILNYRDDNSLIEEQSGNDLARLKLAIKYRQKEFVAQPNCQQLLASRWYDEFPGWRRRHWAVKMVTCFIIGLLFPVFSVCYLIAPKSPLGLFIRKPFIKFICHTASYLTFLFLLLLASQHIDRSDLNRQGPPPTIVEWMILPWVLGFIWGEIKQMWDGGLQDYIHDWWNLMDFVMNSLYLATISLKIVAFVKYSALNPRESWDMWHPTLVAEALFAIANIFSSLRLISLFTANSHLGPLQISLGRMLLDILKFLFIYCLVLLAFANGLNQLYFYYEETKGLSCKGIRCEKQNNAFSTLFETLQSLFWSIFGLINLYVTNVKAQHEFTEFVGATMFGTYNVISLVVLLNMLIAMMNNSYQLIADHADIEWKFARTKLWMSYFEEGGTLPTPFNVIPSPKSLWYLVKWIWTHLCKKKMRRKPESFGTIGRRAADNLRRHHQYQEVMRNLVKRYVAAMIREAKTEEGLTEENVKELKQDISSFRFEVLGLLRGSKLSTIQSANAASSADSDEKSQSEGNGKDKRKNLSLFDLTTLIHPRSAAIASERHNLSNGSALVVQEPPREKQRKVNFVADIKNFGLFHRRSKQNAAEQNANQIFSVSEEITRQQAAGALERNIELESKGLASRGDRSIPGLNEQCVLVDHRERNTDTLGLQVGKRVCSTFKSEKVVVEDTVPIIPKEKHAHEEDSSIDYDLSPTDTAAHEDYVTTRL
# TRPC6 act = activators of mouse TRPC6 channel. 0.13% of 310,000 active. HEK293-TRPC6 membrane potential dye fluorescence; hits give high values. Q61143. AID 2550. B-score at 10 µM;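 active means B-score of the integrated fluorescence ratio above library mean plus 3 SD, and starting fluorescence ratio within library mean plus 5 SD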;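 further: higher score means more depolarization so channel activation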
# TRPC4 inh = TRPC4 (mouse) channel inhibition | B-score at 10 µM | Q9QUQ5 | 0.39% of 300,000 active | HEK293 TRPC4beta/mu-opioid, DAMGO-evoked Fluo4 calcium flux; hits give low values | AID 2247;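 active means B-score over 3 SD under the library average, no early fluorescence shift, positive overall ratio signal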
#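 Assay system: TRPC4beta/mu-opioid receptor HEK293 cell line; compound dosing: single concentration per test compound; detection: Fluo4 Ca2+ flux fluorescence; evaluation: per-well B score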
# TRPC4 act = activators of mouse TRPC4 channel. B-score at 10 µM. AID 2237. 0.49% of 310,000 active. HEK293 TRPC4beta/mu-opioid, Fluo4 calcium fluorescence; hits give high values. Q9QUQ5;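 active means B-score above 5 SD of library B-scores, and initial fluorescence ratio not above library mean plus 5 SD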;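 further: positive B-score marks a calcium rise read as TRPC4 activation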
#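 Incubation: 45 min room-temperature Fluo4 loading, 110 s read / System: HEK293 cells stably co-expressing mouse TRPC4beta and mu-opioid receptor / Signal: Fluo4 fluorescence, kinetic / Control set: buffer (low) and maximal DAMGO (high) / Measure: integrated baseline-normalised fluorescence ratio, converted to per-well B score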
# TRPC6 inh = inhibitors of mouse TRPC6 channel; B-score at 10 µM; HEK293-TRPC6, membrane potential dye, ACh-evoked depolarization; hits give low values; Q61143; 1.1% of 310,000 active; AID 2553;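 active means B-score under library mean minus 3 SD, initial fluorescence not abnormally high, positive integrated signal ratio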;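 further: B-score derived from integrated fluorescence ratio over the kinetic read; more negative B-score means stronger inhibition of depolarization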
# TRPC4 spec 2 = second selectivity test of TRPC6 inhibitors: effect on mouse TRPC4; 42% of 920 active; shares compounds with TRPC6 inh; HEK293 TRPC4/MOR, membrane potential dye fluorescence; channel activated by saturating DAMGO dose; inhibition, % at 10 µM;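 active means compounds whose fluorescence signal differed from control wells by over 3 SD, either direction, in both duplicate plates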
# TRPC4 spec = mouse TRPC4 off-target activity of TRPC6 inhibitors; AID 2777; HEK293 TRPC4/mu-opioid, membrane potential fluorescence; activity change, negative = inhibition, % at 10 µM; shares compounds with TRPC6 inh; 61% of 920 active;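 active means rise or fall in signal beyond 3 SD of buffer-only wells in both replicate plates, either sign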;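 further: integrated kinetic ratio of fluorescence range over baseline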
# HEK293 MPD ctr 2-1 = parental HEK293 nonspecific activity of TRPC6 inhibitors, second screen; shares compounds with TRPC6 inh; parental HEK293 membrane potential dye fluorescence; maximal acetylcholine challenge after compound addition; signal change vs control, % at 10 µM; 31% of 920 active; AID 2779;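 active means membrane potential signal moving either way by over 3 SD of the maximum-effect control, in both duplicate plates, meaning non-specific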
# HEK293 MPD ctr-1 = checks TRPC6 inhibitor effects in parental HEK293 cells; AID 2780; parental HEK293 membrane potential dye fluorescence; membrane potential signal change, % at 10 µM; shares compounds with TRPC6 inh; 60% of 920 active;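 active means membrane potential signal shifting up or down by more than 3 SD of buffer-only wells, on both duplicate plates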
# HEK293 MPD ctr-2 = parental HEK293 nonspecific activity of TRPC6 modulators; shares compounds with TRPC6 inh; membrane potential dye fluorescence; membrane potential signal change, % at 10 µM; 51% of 2,400 active; AID 488924;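 active means membrane potential signal moves up or down beyond 5 SD from buffer-only wells, on both duplicate plates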
# HEK293 MPD ctr 2-2 = second counter-screen for TRPC6 modulators: effect in parental HEK293 cells; inhibition, % at 10 µM; shares compounds with TRPC6 inh; 14% of 2,400 active; membrane potential dye fluorescence; after compound, maximal acetylcholine stimulation;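 active means membrane potential signal drops by more than 5 SD from the mean control signal, in both duplicate plates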;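 further: plate controls were acetylcholine ECmax control wells for no effect and buffer only wells for full effect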
# TRPC4/MOR mod = mouse TRPC4 off-target activity of TRPC6 modulators; shares compounds with TRPC6 inh; percent change from control (negative = decrease, positive = increase), % at 10 µM; HEK293 TRPC4/mu-opioid, membrane potential fluorescence; 69% of 2,400 active;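 active means membrane potential signal moved up or down beyond 5 SD of buffer control wells, in both duplicate plates, actives on both sides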;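 further: plate controls were assay buffer wells for no effect and DAMGO maximal-effect wells for full effect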
# TRPC4 ctr inh 2 = second selectivity test of TRPC6 modulators against mouse TRPC4 | shares compounds with TRPC6 inh | HEK293 TRPC4/mu-opioid, membrane potential dye fluorescence; stimulated with maximal-effect DAMGO | inhibition, % at 10 µM | 55% of 2,400 active | AID 488928;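 active means drop in membrane potential signal beyond 5 SD of the control wells in both duplicate plates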;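 further: TRPC4 counter screen for TRPC6 hits run under conditions tuned for TRPC6 not TRPC4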
# TRPC6 inh conf = confirmation of mouse TRPC6 inhibitors | shares compounds with TRPC6 inh | HEK293-TRPC6, membrane potential dye, ACh-evoked depolarization | inhibition, % at 10 µM | 43% of 3,300 active | AID 488960;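 active means fluorescence ratio falls more than 5 SD below the full-stimulation control mean, in both duplicate runs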;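 further: integrated fluorescence ratio of peak minus minimum over baseline after agonist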
# TRPC6 act confirm = mouse TRPC6 activator confirmation | shares compounds with TRPC6 inh | HEK293-TRPC6 membrane potential dye fluorescence, FDSS | activation, % at 10 µM | 11% of 2,800 active;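 active means ratio signal rise beyond 5 SD above unstimulated control wells' mean, seen in both duplicate runs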;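 further: plate controls were buffer EC0 wells for no effect and acetylcholine ECmax response for full effect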
# Numbers without * were called inactive; i = inactive; x = no result given; + = active, no number.
SMILES,TRPC4 PAM,TRPC6 act,TRPC4 inh,TRPC4 act,TRPC6 inh,HEK293 MPD ctr-2,HEK293 MPD ctr 2-2,TRPC4/MOR mod,TRPC4 ctr inh 2,TRPC6 inh conf,TRPC6 act confirm,others
CC1CCc2c(nc3ncnn3c2NCCN(C)C)C1 (stereo not given),i,i,i,i,i,x,x,x,x,x,x,
O=S(=O)(c1ccc(Cl)cc1)N1CCN(C2CCN(Cc3ccccc3)CC2)CC1,i,i,i,i,i,x,x,x,x,x,x,
Cc1cc(C)n2[nH]c(=O)c(N=Nc3ccccc3)c2n1,i,i,i,i,-7.42*,x,x,x,x,i,i,TRPC4 spec 2=i;TRPC4 spec=-24.3%*;HEK293 MPD ctr 2-1=i;HEK293 MPD ctr-1=-388.0%*
COc1ccc(/C=N/NC(=O)c2ccc3c(c2)OCO3)c(C(=O)O)c1OC,i,i,i,i,i,x,x,x,x,x,x,
COc1cccc(OCC(O)CN2CCC(CN3C(=O)c4cccc5cccc(c45)C3=O)CC2)c1 (stereo not given),i,i,i,i,-10.2*,x,x,x,x,i,i,TRPC4 spec 2=62.0%*;TRPC4 spec=-14.0%*;HEK293 MPD ctr 2-1=i;HEK293 MPD ctr-1=-138.0%*
COc1ccc(C(=O)Oc2c(OC)cc(C(=S)N3CCOCC3)cc2OC)cc1OC,i,i,i,i,i,x,x,x,x,x,x,
COc1ccc(CCn2c(=N)c(C(=O)NCC3CCCO3)cc3c(=O)n4ccccc4nc32)cc1 (stereo not given),i,i,i,i,-5.8*,-82.5%*,i,-22.0%*,60.0%*,58.0%*,i,
CCc1cc(-c2[nH]ncc2-c2nc3ccccc3n2C)c(O)cc1O,i,i,i,i,i,x,x,x,x,x,x,
O=C(CSc1nc2c(sc3ccccc32)c(=O)n1CCCN1CCCC1)NCc1ccccc1,i,i,i,i,i,x,x,x,x,x,x,
O=C(O)c1cccc(N=C2NC(=O)C(CO)(CO)S2)c1,i,i,i,i,i,x,x,x,x,x,x,
O=C1/C(=C/c2ccccc2)Nc2ccccc21,i,70.2*,i,83*,i,+,+,309.0%*,i,x,587.0%*,
CCOc1ccc(Cl)cc1/C=N/O,i,12.6*,-6*,i,-8.71*,103.5%*,i,21.0%*,41.0%*,78.0%*,115.0%*,
OC(CNCCC(c1ccccc1)c1ccccc1)COc1ccccc1 (stereo not given),i,i,i,i,i,x,x,x,x,x,x,
CCOC(=O)c1cnc2c(OC)cccc2c1NCc1cccnc1,i,i,i,i,-7.51*,x,x,x,x,82.6%*,i,TRPC4 spec 2=i;TRPC4 spec=i;HEK293 MPD ctr 2-1=-15.0%*;HEK293 MPD ctr-1=i
Cc1cc(C(=O)N/N=C/c2cc(N=Nc3ccccc3)ccc2O)n[nH]1,i,i,i,i,-5.89*,i,i,i,i,i,i,
COc1ccc(Nc2cc(C)nc3c(C)cccc23)cc1OC,i,i,i,i,-5.05*,-145.0%*,i,-30.5%*,55.0%*,44.0%*,i,
Brc1ccc2nc(-c3c[nH]c4ccccc34)cn2c1,i,i,i,i,-6.33*,i,i,-10.5%*,53.5%*,i,i,
CCOC(=O)c1cnc2ccc(C)cc2c1Nc1ccc(N2CCOCC2)cc1,i,i,i,i,-5.73*,-154.5%*,68.5%*,-32.5%*,44.0%*,67.5%*,i,
Cc1ccc(S(=O)(=O)c2nc(S(C)(=O)=O)sc2N2CCCCC2C)cc1 (stereo not given),i,i,i,i,i,x,x,x,x,x,x,
Cc1cccn2c(=O)c3cc(C(=O)NCCc4ccccc4)c(=N)n(CCCn4ccnc4)c3nc12,i,i,i,i,-6.23*,i,100.5%*,i,i,i,i,
Cn1c(-c2c(N)n(CCc3ccccc3)c3nc4ccccc4nc23)nc2ccccc21,i,i,-6*,i,-5.74*,264.0%*,i,55.5%*,79.5%*,i,i,
Cc1cccn2cc(-c3c[nH]c4ccccc34)nc12,i,i,-6*,i,-6.65*,-113.0%*,i,-27.5%*,70.5%*,68.5%*,i,
COc1ccccc1Nc1nc(N)nc(CN2CCC(C)CC2)n1,i,i,i,i,i,x,x,x,x,x,x,
O=C(Nc1c2c(nn1-c1ccc(F)cc1)CSC2)c1ccc(S(=O)(=O)N2CCOCC2)cc1,i,i,i,i,-5.63*,i,i,i,i,i,i,
Cc1cc(S(=O)(=O)N2CCCCC2)c(C)s1,i,i,i,i,i,x,x,x,x,x,x,
C(=N\Nc1nc(Nc2ccccc2)nc(N2CCOCC2)n1)/c1c[nH]c2ccccc12,11*,i,i,i,-6.08*,i,i,-20.0%*,49.0%*,47.5%*,i,
CCCCCCCn1c(=N)n(CC(O)c2ccco2)c2ccccc21 (stereo not given),i,i,i,i,-5.38*,235.0%*,i,44.5%*,93.0%*,70.0%*,x,
